Test results reported in PubChem BioAssay.
Values without a mark were called inactive. Results filed as inconclusive are left out. Activity calls are given as the source filed them.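 The calls were made as follows, unless noted: active = RAM network inhibition above 8.4% in each of two replicates, 3 SD over the compound average; inconclusive = above 8.4% inhibition in only one replicate; inactive = 8.4% inhibition or less in each replicate.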

What was measured:
[1] = OD615 S. cerevisiae growth inhibition, permissive medium, pilot counter-assay, permissive growth control for S. cerevisiae lifespan shortening project (AID 705;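 active = growth inhibition above 25% in both replicates, a cutoff set 3 SD above the mean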); conditions: OD615, 24 h, at 10 µM, active compounds read high
Summary of the method: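 System: S. cerevisiae with engineered DeaD lifespan system. Medium: SC raffinose/galactose permissive medium. Doses: single compound dose of 10 µM, 0.25% DMSO final. Schedule: 24 h exposure, 30 °C. Measured by: OD615 turbidity read. Read-out: growth inhibition.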

[2] = Restrictive medium S. cerevisiae growth inhibition, OD615, pilot screen of yeast lifespan reduction project, restrictive growth control (AID 706;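 active = growth inhibition above a set limit, 3 SD over mean compound inhibition, in both replicates, cut at about 43% in these data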;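 also: modified DeaD lifespan yeast strain shifted to restrictive glucose medium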); conditions: OD615, 48 h, at 10 µM, active compounds read high
Summary of the method: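 Assay system – genetically modified Saccharomyces cerevisiae, DeaD replicative lifespan assay strain · Medium – CSMM-D glucose medium · Doses – 10 µM compound, 0.25% DMSO · Times – 4 h pre-incubation, 48 h exposure at 30 °C · Signal – optical density at 615 nm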

[3] = viability gain of MRP-1-high H69AR cells under doxorubicin, pilot screen, MRP-1 activator project, CellTiter-Glo, duplicate (AID 807;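 active = viability increase at or above a cutoff of the median across tested compounds plus 3 SD, cut at about 8.5% in these data, passing the limit was not always enough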;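 also: compound pretreatment 18-22 h then 72 h combined with doxorubicin; 0% = doxorubicin alone and 100% = vehicle without doxorubicin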); conditions: H69AR viability with doxorubicin, CellTiter-Glo luminescence; at 10 µM; active compounds read high
[4] = growth suppression of beta-catenin knockout HCT116, pilot screen, human colon tumor cells (AID 823;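 active = cell viability at or below a set limit in both duplicate runs, the limit being the all-compound median minus 4 SD, cut at about 23% in these data, passing the limit was not always enough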;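 also: 0% = wells killed by 20 µM Hyamine and 100% = untreated DMSO cell wells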); conditions: CellTiter-Glo, 60 h, at 10 µM, active compounds read low
[5] = growth suppression of PTEN-deleted HCT116, pilot screen, cell-based, HCT116 clonal line, CellTiter-Glo (AID 824;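 active = viability at or below 27.92% in each of two runs, the all-compound median minus 4 SD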;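 also: 0% = 20 µM Hyamine control and 100% = vehicle cell control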); conditions: 60 h, at 10 µM, active compounds read low
[6] = inhibitors of the yeast RAM network, pilot screen, dse1pr::URA3 reporter, 5-FOA selection (AID 869;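 active = inhibition over a set limit, the all-compound mean plus 3 SD, in both replicate runs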;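 also: 0% = DMSO wells with no growth and 100% = 10 µM 1-NA-PP1 with full growth; RAM network block rescues cells from 5-FOA so hits raise OD615 growth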); conditions: S. cerevisiae dse1pr::URA3 5-FOA growth, OD615, 2 d; at 10 µM; active compounds read high; strain carries analog-sensitive mutant Cbk1 kinase
[7] = RAM signaling pathway blockade in yeast – S. cerevisiae, Pdr1DBD-CYC8 efflux-inhibited sensitized strain, primary screen (AID 1298);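 also: 0% = DMSO untreated cells without growth and 100% = 10 µM 1-NA-PP1 full growth; higher means more yeast growth rescued from 5-FOA killing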; conditions: S. cerevisiae cbk1-as DSE1-URA3 strain, 5-FOA growth OD615, 2 d; at 50 µM; active compounds read high

SMILES | growth inhibition [1] [%] | growth inhibition [2] | viability increase [3] [%] | viability [4] [%] | viability [5] [%] | inhibition [6] [%] | RAM network inhibition [7] [%]
O=C(NCc1ccncc1)C(F)(F)C(F)(F)C(=O)NCc1ccncc1 | -0.215 | -3.65% | -1.87 | 93.9 | 85.4 | 1.33 | 1.22
N#CC(c1nc2ccccc2nc1N1CCCC1)S(=O)(=O)c1ccccc1 (configuration not stated) | -17.2 | -3.85% | -4.56 | 81.9 | 84.5 | 0.815 | 5.73
CCCCn1c(CCNC(=O)CCC)nc2ccccc21 | -9.84 | 4.55% | -0.74 | 99.1 | 108 | 2.43 | -0.53
Cc1[nH]c2ccccc2c1CCC(N)=O | -0.405 | 3.01% | -1.34 | 101 | 96.2 | 1.92 | 3.67
CCN1CCCC(NC(=O)c2scc3c2CCCC3)C1 (configuration not stated) | -8.03 | -5.2% | -2.12 | 96.5 | 95.1 | 0.625 | -0.09
COc1cc(C2C3=C(CC(C)(C)CC3=O)N(C)C(=O)N2C)cc(OC)c1OC (configuration not stated) | -7.27 | -16.8% | -0.06 | 104 | 103 | 0.385 | -0.15
CC(=O)Nn1cc2c(=O)n(C)c(=O)n(C)c2c1 | -5.47 | 1.6% | 0.99 | 98.3 | 99.7 | 1.68 | 1.13
C=CC(C)Sc1nc2c(c(=O)n(C)c(=O)n2C)n1Cc1ccccc1Cl (configuration not stated) | -3.12 | -2.02% | -3.37 | 100 | 99.3 | 0.785 | 5.22
CCCCOc1ccc(C2(C)CC(=O)NC2=O)cc1 (configuration not stated) | 19.7 | 10.9% | -1.56 | 95.3 | 91.8 | 0.425 | -1.18
CCOc1ccc2nc(NC(=O)COC)sc2c1 | -7.05 | -13.8% | 0.64 | 102 | 102 | 1.05 | 1.66
O=C(C1CCN(S(=O)(=O)c2cccc3cccnc23)CC1)N1CCN(C2CCCC2)CC1 | -9.46 | 7.92% | -1.82 | 94.3 | 99.2 | 0.96 | 0.11
O=C(Nc1nnc(-c2cccs2)o1)c1ccco1 | -0.7 | -3.64% | -4.39 | 93.8 | 89.8 | 0.34 | -2.19
O=C(CCn1c(=O)oc2ccccc21)NCCCN1CCCC1=O | 4.51 | 0.85% | 1.26 | 107 | 98.5 | 1.01 | 0.46
O=C(Nc1ccccc1)OCC1CCCN2CCCCC12 (configuration not stated) | -12.9 | -13.1% | -0.94 | 95.7 | 97.4 | 0.69 | 3.65
CCC(Sc1nccn1C)C(=O)Nc1nnc(C)s1 (configuration not stated) | -21.2 | 2.97% | 5 | 101 | 94.2 | 1.58 | 1.93
Cc1ccc(C)c(N2CCN(C(=O)c3cc4ccccc4oc3=O)CC2)c1 | -11.6 | -15.9% | 1.72 | 100 | 95.5 | 1.18 | 3.38
c1ccc2c(c1)CCN(CCCNc1nc3ccccc3n3cnnc13)C2 | -9.84 | -12.9% | -4.17 | 91.3 | 97.1 | 1.18 | -1.09
O=C(C1CCCN(S(=O)(=O)c2cccc3cccnc23)C1)N1CCc2ccccc21 (configuration not stated) | -2.7 | -3.75% | -5.63 | 68.7 | 66.7 | 1.5 | 3.58

SMILES | growth inhibition [1] [%] | growth inhibition [2] | viability increase [3] [%] | viability [4] [%] | viability [5] [%] | inhibition [6] [%] | RAM network inhibition [7] [%]
O=C(c1cc(-c2cccc(O)c2)on1)N1CCOCC1 | 1.27 | 7.52% | 0.64 | 107 | 98.4 | 2.15 | 2.22
CCOC(=O)C1C(=O)CC(C)(O)C(C(=O)OCC)C1c1cccs1 (configuration not stated) | -3.39 | -20.4% | -2.92 | 90 | 89.2 | 2.07 | 4.69
CCN(CC)CC(=O)n1c2c(c3ccccc31)CCCC2 | 4.59 | -2.73% | -1.1 | 94.5 | 99.5 | 0.57 | 0.67
CCC1Oc2ccc(C)cc2N(CC(=O)NCCc2ccc(OC)c(OC)c2)C1=O (configuration not stated) | -6.91 | 3.82% | -0.77 | 95.2 | 92.4 | 1.23 | -0.46
CC1Cc2ccccc2N1C(=O)CSC1=NCCS1 (configuration not stated) | 7.58 | 50.5% (active) | -6.91 | 92.6 | 95.2 | 2.67 | 6.64
Cn1nc(-c2ccc(Cl)cc2)c2cc(C(=O)N3CCN(c4ccccn4)CC3)sc21 | -0.13 | 28.7% | -5.31 | 37 | 35.1 | -0.47 | 4.7
O=C1C(O)CC2c3ccccc3CC3(CCCC3)N12 (configuration not stated) | -14.1 | -11.3% | -0.65 | 99.4 | 90.4 | 0.65 | 8.18
Cc1nnc(Sc2nc3c(c(=O)[nH]c(=O)n3C)n2CCCc2ccccc2)s1 | -8.19 | -13.4% | -2.42 | 95.1 | 94.7 | 1.21 | 2.87
N#CCCN1CCN(S(=O)(=O)c2ccc(S(=O)(=O)NCc3ccccc3)cc2)CC1 | -3.28 | -15.5% | 0.18 | 96 | 100 | 1.91 | 3.5
COc1ccc2cc(S(=O)(=O)N3CCOCC3)ccc2c1 | -11.2 | -7.81% | -1.77 | 94.4 | 99.2 | 0.075 | 1.03
COc1ccc(S(=O)(=O)Cc2ccc(C(=O)N3CCC(C(N)=O)CC3)o2)cc1 | -3.35 | 0.07% | -0.31 | 76 | 93.5 | 2.22 | 4.37
CC(CCc1ccccc1)NC(=O)CN1CCOc2ccccc21 (configuration not stated) | -7.73 | -1.32% | -5.58 | 84.1 | 83.1 | 0.595 | 3.72
O=C(CSc1nnc(Cc2cc(=O)[nH]c(=O)[nH]2)n1-c1ccc(F)cc1)N1CCCCC1 | -4.41 | 1.35% | -0.28 | 104 | 105 | 0.87 | 2.55
O=C(CSc1ncn[nH]1)Nc1nnc(-c2ccccc2)s1 | 6.24 | 11.1% | 4.9 | 94.3 | 93.7 | -0.75 | 0.61
COc1ccc(-n2c(Cn3c(=O)sc4ccccc43)nnc2SC)cc1 | -12.1 | -8.38% | -2.26 | 101 | 89.6 | 2.47 | 1.33
Cc1cc(C(=O)OCc2nnc(-c3ccccc3)o2)c(C)n1-c1ccccc1 | -4.06 | -12% | -1.07 | 84.4 | 80.6 | 0.125 | 2.44
O=C(C(Cc1ccccc1)n1cccc1)N1CCc2ccccc21 (configuration not stated) | -16.3 | -9.65% | -3.05 | 81.2 | 68.2 | 2.29 | 3.93
Oc1c(/C=N/c2ncn[nH]2)ccc2ccccc12 | -9.29 | -4.74% | -0.29 | 98.3 | 101 | -0.085 | -1.12
